Data as given in the EternaBench riboswitch data.

Test system: MS2 coat protein
Test: apparent Kd, MS2 coat protein; higher = weaker binding; RNA-MaP array; FMN 200 µM where present
How it was run: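 The apparent Kd is reported as the median of filtered per-cluster binding-curve fits. To get these curves, designs transcribed by stalled E. coli RNA polymerase on Illumina sequencing-chip clusters were titrated with SNAP-549-labelled MS2 coat protein from 0.7 or 1.5 nM, doubling to 3 µM. Titrations were run without and then with constant ligand in 100 mM Tris-HCl pH 7.5, 80 mM KCl, 4 mM MgCl2, BSA, DTT, yeast tRNA and Tween-20, and green signal was normalised to red-channel RNA signal and control-cluster median Fmax.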

[1] = designed as: OFF switch for flavin mononucleotide, no ligand
[2] = ligand present: flavin mononucleotide, designed as: OFF switch for flavin mononucleotide
[3] = designed as: ON switch for flavin mononucleotide, no ligand
[4] = ligand present: flavin mononucleotide, designed as: ON switch for flavin mononucleotide

| Sequence | apparent Kd [1] | apparent Kd [2] | apparent Kd [3] | apparent Kd [4] |
| --- | --- | --- | --- | --- |
| AAAUAGUUAGGAUAUACAUGAGGAUCACCCAUGUGGACUGAUGGCGAUUAAUUUAGUGGUAGAAGGGACUCAAA | 43.9 nM | 49.9 nM | – | – |
| AAAUGAUGAGGAUAUACAUGAGGAUCACCCAUGUGUAAAAAUAAAUACACAAAAGAAAGUAGAAGGCAUCAAAA | 31.6 nM | 124 nM | – | – |
| AAAUGCCUGUCGAUGCUCGACAUGAGGAUCACCCAUGUAUGGCAGGAUAUGCAGAACUGACUCGUGCAGAAGGGCUAUACCUAA | 8.06 nM | 24.7 nM | – | – |
| AAAUUUAACGAAGGAUAUGCUUACAUGAGGAUCACCCAUGUGUGCCUUGUGAUGCUGAUUAAGUUGCAGAAGGUCGUAUACAUA | 124 nM | 414 nM | – | – |
| AAAUUUUGUCAAGGAUAUGUAUAAAAGAUAAGAAAACAUGAGGAUCACCCAUGUAUAUGGUGGGAACAGAAGGUGAAUAAGUAA | 185 nM | 158 nM | – | – |
| AAAUUUUGUCAAGGAUAUGUAUUAUUGAUUUGAAAACAUGAGGAUCACCCAUGUAUAUGGUGGGAACAGAAGGUGAAUAAGUAA | 202 nM | 236 nM | – | – |
| AACAAGAGGAUCACCCAUGUAACAUGAGGAUCACCCAUGUUUAAGGAUAUGUACAUGAUACAUGUACAGAAGGUGGAUUGGACU | 26.2 nM | 27.2 nM | – | – |
| AACAAGUGAGGAUAUGAAAAUACAACAAACAAACAUCUACAUCAGAAGGCACAUGAGGAUCACCCAUGUUAAUC | 20.9 nM | 23.2 nM | – | – |
| AACAGACAUGAGGAUCACCCAUGUGAAAACGUACAAGGAUAUGUGUGGAAACCGUACUAUACAGAAGGUGUCUGUC | – | – | 41.3 nM | 72.5 nM |
| AACAGCUCGUCAGGAUAUAUUAUCUUUUUAUGUAUUUAUGUACAUGAGGAUCACCCAUGUUGUUUGUAGAAGGGACGAGCUGAA | 30.4 nM | 26.5 nM | – | – |
| AACAGUACAGGAUAUACAUGAGGAUCACCCAUGUGAGAAUUAAGUGGCGUACCACUAUGUAGAAGGGUACUGGA | 103 nM | 225 nM | – | – |
| AACAUGGUACAGAAGGGCUAUUUAUUUAAUUAUUAUUUAGAACAGCAUAGCAGGAUAUGUUUAACAUGAGGAUCACCCAUGUAC | – | – | 71.3 nM | 14.7 nM |
| AACCAACAUGAGGAUCACCCAUGUUCUCAGACGUUUAGGUCACAGGAUAUUCGUGCUUGUGGGACGGAGAAGGGUGCCUCGCUG | – | – | 92.7 nM | 125 nM |
| AACCAGUUGGUAGGAUAUGGUACAGUACCCGUACCAGAAGGACCAACAUGAGGAUCACCCAUGUUGGAAAGUCAACAUUAAUGA | 6.51 nM | 14 nM | – | – |
| AACCUACAUGAGGAUCACCCAUGUGAGGAUAUAUUGGUAUGGAUGUUAUUUUGUAGAGGUAGAAGGCGCGUGAU | 15.4 nM | 15.4 nM | – | – |
| AACCUAUUACAGAAGGCCAGCUACAUGAGGAUCACCCAUGUCGAGUCAUGGAGGAUAUGUAGUAAUUUACACGCGGGUGAGUAC | – | – | 51.6 nM | 6.25 nM |
| AACGACGGAGGAUAUACACCCUGGGACUCAUCAUCCCUUAGACAUGAGGAUCACCCAUGUAGAAGGCCGGACAC | 34.9 nM | 154 nM | – | – |
| AACGCGUCAGGAUAUAGCGUAACUUAGGUAGUACGACCAUACUAGAAGGGACAUGAGGAUCACCCAUGUGGGUA | 232 nM | 112 nM | – | – |
| AACGGAAUGUAGAAGGGUGACAUGAGGAUCACCCAUGUUCACAUGCGUAUUAAAGUAUGUGAUCCACAGGAUAUACUGUCCGUG | – | – | 957 nM | 92.8 nM |

| Sequence | apparent Kd [1] | apparent Kd [2] | apparent Kd [3] | apparent Kd [4] |
| --- | --- | --- | --- | --- |
| AACUAAGUAUUAAUGGUGUCUGACAGAAGGCAAUAGAAUGAGACCGACAUGAGGAUCACCCAUGUUGAGGAUAUGUCUUGCUAC | 6.44 nM | 6.73 nM | – | – |
| AACUGACAUGAGGAUCACCCAUGUCAGGAUAUGACAUCGAAAAUAAAAUAAAUCGUUGUCAGAAGGGACAUGGG | 21.4 nM | 19.3 nM | – | – |
| AACUGACAUGAGGAUCACCCAUGUCAGGAUAUGACUUCAAAAUAAAAAUAAAAUGAUGUCAGAAGGGACAUGAA | 13.3 nM | 12 nM | – | – |
| AACUGACGACAUCAGUUGCGUAGGCAGGAUAUACAUGAGGAUCACCCAUGUGCAUGAUGCUACGAGUAGAAGGGCCGAGGCGAU | 6.77 nM | 13.4 nM | – | – |
| AACUUACAUGAGGAUCACCCAUGUCAGGAUAUCGAAAUUGGCUCGCAAUUGCGAGCGACGAGAAGGGACGUUUU | 17.3 nM | 24.8 nM | – | – |
| AACUUGCGCACAGGAUAUCCACGGAGCGGACGUGGAGAAGGGUGACAUGAGGAUCACCCAUGUACGUAAGUCUGGAUCACUUCC | – | – | 116 nM | 42.3 nM |
| AAGAAACAUGAGGAUCACCCAUGUCAGGAUAUGCAGGACUGACGAAAGUCAGUCCAAAGCAGAAGGGACUAGAA | 60.7 nM | 81.8 nM | – | – |
| AAGAAGCACGCAGGAUAUCUCACCCAUGUAAGAAGAGAAGGGCGACAUGAGGAUCACCCAUGUCAACAUGAGGAUCACCCAUGU | 62.2 nM | 87.8 nM | – | – |
| AAGAAGGACGCAGGAUAUCCAGGACCUCCCGCAGGAGAAGGGCGAGACAUGAGGAUCACCCAUACAUGAGGAUCACCCAUGUAG | 17.3 nM | 18.4 nM | – | – |
| AAGAAGUCAGGAUAUCCAGCUCGUCACUUGCGUGAUGAGUUGGAGAAGGGACAUGAGGAUCACCCAUGUAAAGC | 47.9 nM | 45.7 nM | – | – |
| AAGAAGUCAGGAUAUGCUGCUCGUCACUUGCGUGAUGAGUAGCAGAAGGGACAUGAGGAUCACCCAUGUAAAGG | 164 nM | 356 nM | – | – |
| AAGAAGUCAGGAUAUGCUGCUCGUCACUUGCGUGAUGAGUAGCAGAAGGGACAUGAGGAUCACCCAUGUGGAAG | 111 nM | 240 nM | – | – |
| AAGAAGUGAGGAUAUCGAAGACUGUCGAAAAGACAGUCGAACGAGAAGGCACAUGAGGAUCACCCAUGUAAGAA | 24.1 nM | 34.5 nM | – | – |
| AAGACACAUGAGGAUCACCCAUGUCAAGAGAGACGAGGAUAUCUGAAAAAAAAAAAAAAAGGAGAAGGCGUGAAAA | – | – | 109 nM | 51.1 nM |
| AAGACUAGAGGAUAUACAUGAGGAUCACCCAUGUAACUGUCAGGUGACUGACGGAGAUGUAGAAGGCUAGUCAA | 19.6 nM | 43.2 nM | – | – |
| AAGAGAAGAACUGAGGAUAUCAGGGAUGGUACAUGAGGAUCACCCAUGUUGGCAAGCGAAGAAACUGAGAAGGCAGAGAAGAAGAA | – | – | 80.3 nM | 48.1 nM |
| AAGAGACAUCAGAAGGGAGCCCGCACGCGCGGCUCAGGAUAUGAGAUCUUAUGUAGUACGACAUGAGGAUCACCCAUGUCCGCG | – | – | 37.8 nM | 7.97 nM |
| AAGAGAGCAGGAUAUCGGUUUUGCGACAUGAGGAUCACCCAUGUGAGCCGAGUCCAACGCCGAGAAGGGCUAAAAU | 62.5 nM | 336 nM | – | – |
| AAGAUGUUAGGAUAUCGAAGGUUGUGGCAGGCGGGAAUUUGCGAGAAGGAACAUGAGGAUCACCCAUGUGAAAU | 22.3 nM | 21.8 nM | – | – |

| Sequence | apparent Kd [1] | apparent Kd [2] | apparent Kd [3] | apparent Kd [4] |
| --- | --- | --- | --- | --- |
| AAGCCUAAUGAGAAGGUGUGUAUAAAUUAUAUACAAGGAUAUCGGUCGAGCGUGUUGACAUGAGGAUCACCCAUGUUGAGGCUU | – | – | 10.3 nM | 6.22 nM |
| AAGCGAGGGACAGGAUAUGCGGCAAAACUUUCCGCAGAAGGGUCGACAUGAGGAUCACCCAUGUCCUUACGCUCCAAGUAGAGG | – | – | 189 nM | 277 nM |
| AAGCUCGUGUGAGGAUAUGCCGCCGUUUCGGCUGCAGAAGGUGCUACGUUACAUGAGGAUCACCCAUGUCUCUGUUGUUUCGUA | – | – | 42.6 nM | 49.7 nM |
| AAGCUGGUAGGAUAUGCUAGGGCGAUUAAUACGCCGAUAGUACAUGAGGAUCACCCAUGUAGAAGGGCCAGAAA | 23.6 nM | 17.8 nM | – | – |
| AAGGAGUCAGGAUAUGCUGCUCGUCACUUGCGUGAUGAGUAGCAGAAGGGACAUGAGGAUCACCCAUGUAAAAA | 56.9 nM | 55.8 nM | – | – |
| AAGGAUCGAGGAUAUACAUAGAUACAGAUUCAUGUAGAACUACAUGAGGAUCACCCAUGUAGAAGGCGAUCAUA | 27.1 nM | 127 nM | – | – |
| AAGGGCUGAGGAUAUGCGCGGGCAAGAUCCUCAAUCCCAAAACAUGAGGAUCACCCAUGUAGAAGGCAGAAAUA | 33.2 nM | 24.2 nM | – | – |
| AAGGUACGAGGAUAUGCAUAGAUACAGACACAUGUUCAAGUACAUGAGGAUCACCCAUGUAGAAGGCGUAUAUA | 43.5 nM | 61.8 nM | – | – |
| AAGGUGCAGGUACAGGAUAUGUUGCUCGUAACAUGAGGAUCACCCAUGUACCUAUGAGAUUAAAUGCAGAAGGGUGCACACCAAA | – | – | 792 nM | 87.5 nM |
| AAGGUGUUAGGAUAUCGAAGGUUGUGGCAGGCGGGAAUUUGCGAGAAGGAACAUGAGGAUCACCCAUGUAAAAU | 24.4 nM | 25.8 nM | – | – |
| AAGUAACAUGAGGAUCACCCAUGUGAGGAUAUGAUUUAAGUUGUAAAAGUAAUAAAGGUCAGAAGGUAUGUGAA | 62.1 nM | 61.1 nM | – | – |
| AAGUAACAUGAGGAUCACCCAUGUUAGGAUAUCUCGGCCACAGGAUCGCUGUGAAGCCAGAGAAGGAGCGGGUG | 175 nM | 186 nM | – | – |
| AAGUAGAUCCGAGGAUAUACAAGCCGGAAACGGUACAUGAGGAUCACCCAUGUAGAAGGCGGAUCUACAGGUACUAAAGUACCA | 5.53 nM | 9.17 nM | – | – |
| AAGUUUUUACAAGGAUAUCAUUUGUUUCUAAAUUCAACAUGAGGAUCACCCAUGUAACAAUGGAGUGAGAAGGUGUGUUGGCAA | – | – | 101 nM | 84.6 nM |
| AAUAAACAUGAGGAUCACCCAUGUCAGGAUAUGCGUCUAACCUAAUACCAUAGAUACGGCAGAAGGGACUAAUA | 50.2 nM | 33.8 nM | – | – |
| AAUAAACUCACAGGAUAUAGCAGAGGUCACGUGAACUUACAGGCGACGAUGCUAGAAGGGUGACCACAUGAGGAUCACCCAUGU | – | – | 862 nM | 135 nM |
| AAUAAACUCACAGGAUAUAGCAUAGGUCGCGUGAACUUACAGGCGACGAUGCUAGAAGGGUGACCACAUGAGGAUCACCCAUGU | – | – | 892 nM | 172 nM |
| AAUAACAGAGGAUAUACUAUUUUAUGUGUUUAUUGUUUUGAACAUGAGGAUCACCCAUGUAGAAGGCUGAGUAA | 30.2 nM | 38 nM | – | – |
